Tests used:
[1] = Gadolinium(III) stability constants (log K value) for the compound polyamino carboxylate derivative; format: physicochemical; settings: 0.1 M KCl
In short: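 Potentiometric titration under argon at 25.00(5) °C in 0.100 M KCl, meter calibrated to read -log [H+] with dilute standard HCl. LDTPA with an equimolar amount of GdCl3 titrated with CO2-free 0.0999 M KOH, added in 0.100 mL aliquots, up to pH 11. Ligand protonation constants came from a parallel titration without metal. Constants were computed from the titration data.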

Rattus norvegicus [2] = species: Rattus norvegicus; test: Biodistribution of Gd-LDTA (conjugated with mannose BSA) protein using [111In]- in mature female Sprague-Dawley rat colon after injecting for 48 hour.; format: ADME, organism-based; settings: in vivo
Rattus norvegicus [3] = species: Rattus norvegicus; test: Biodistribution of In-LDTA (conjugated with BSA) protein using [111In]- in mature female Sprague-Dawley rat bone after injecting for 4 hour.; format: ADME, organism-based, Bone element; settings: in vivo
In short: (§1)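 SCN-LDTPA was coupled (pH 9 bicine, 24 h, RT) to BSA, mannosylated BSA or galactosylated BSA and FPLC-purified. The conjugate (400 μg) was labeled with 340 μCi 111In acetate at pH 5.5 for 45 min and gel-filtered. Mature female Sprague-Dawley rats received 19 μg of conjugate; four rats per time point. Blood, liver, bone, kidney and colon were taken and reported as %ID/organ.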

Rattus norvegicus [4] = species: Rattus norvegicus; test: Biodistribution of Gd-LDTA (conjugated with mannose BSA) protein using [111In]- in mature female Sprague-Dawley rat kidney after injecting for 4 hour.; format: ADME, organism-based; settings: in vivo
Rattus norvegicus [5] = species: Rattus norvegicus; test: Biodistribution of In-LDTA (conjugated with mannoseBSA) protein using [111In]- in mature female Sprague-Dawley rat bone after injecting for 48 hour.; format: ADME, organism-based, Bone element; settings: in vivo; in short: as §1
Rattus norvegicus [6] = species: Rattus norvegicus; test: Biodistribution of In-LDTA (conjugated with mannoseBSA) protein using [111In]- in mature female Sprague-Dawley rat colon after injecting for 24 hour.; format: ADME, organism-based; settings: in vivo; in short: as §1
Rattus norvegicus [7] = species: Rattus norvegicus; test: Biodistribution of In-LDTA (conjugated with BSA) protein using [111In]- in mature female Sprague-Dawley rat colon after injecting for 24 hour.; format: ADME, organism-based; settings: in vivo; in short: as §1
Rattus norvegicus [8] = species: Rattus norvegicus; test: Biodistribution of In-LDTA (conjugated with galactose BSA)protein using [111In]- in mature female Sprague-Dawley rat bone after injecting for 4 hour.; format: ADME, organism-based, Bone element; settings: in vivo; in short: as §1
Rattus norvegicus [9] = species: Rattus norvegicus; test: Biodistribution of In-LDTA (conjugated with galactose BSA)protein using [111In]- in mature female Sprague-Dawley rat colon after injecting for 1 hour.; format: ADME, organism-based; settings: in vivo; in short: as §1
Rattus norvegicus [10] = species: Rattus norvegicus; test: Biodistribution of In-LDTA (conjugated with mannoseBSA) protein using [111In]- in mature female Sprague-Dawley rat bone after injecting for 1 hour.; format: ADME, organism-based, Bone element; settings: in vivo; in short: as §1
Rattus norvegicus [11] = species: Rattus norvegicus; test: Biodistribution of In-LDTA (conjugated with mannoseBSA) protein using [111In]- in mature female Sprague-Dawley rat bone after injecting for 24 hour.; format: ADME, organism-based, Bone element; settings: in vivo; in short: as §1
Rattus norvegicus [12] = species: Rattus norvegicus; test: Biodistribution of In-LDTA (conjugated with BSA) protein using [111In]- in mature female Sprague-Dawley rat liver after injecting for 4 hour.; format: ADME, organism-based; settings: in vivo; in short: as §1
Rattus norvegicus [13] = species: Rattus norvegicus; test: Biodistribution of Gd-LDTA (conjugated with mannose BSA) protein using [111In]- in mature female Sprague-Dawley rat bone marrow after injecting for 48 hour.; format: ADME, organism-based; settings: in vivo
Rattus norvegicus [14] = species: Rattus norvegicus; test: Biodistribution of Gd-LDTA (conjugated with mannose BSA) protein using [111In]- in mature female Sprague-Dawley rat liver after injecting for 96 hour.; format: ADME, organism-based; settings: in vivo
Rattus norvegicus [15] = species: Rattus norvegicus; test: Biodistribution of Gd-LDTA (conjugated with mannose BSA) protein using [111In]- in mature female Sprague-Dawley rat liver after injecting for 1 hour.; format: ADME, organism-based; settings: in vivo
Rattus norvegicus [16] = species: Rattus norvegicus; test: Biodistribution of In-LDTA (conjugated with BSA) protein using [111In]- in mature female Sprague-Dawley rat blood after injecting for 4 hour.; format: ADME, organism-based; settings: in vivo; in short: as §1
Rattus norvegicus [17] = species: Rattus norvegicus; test: Biodistribution of In-LDTA (conjugated with mannoseBSA) protein using [111In]- in mature female Sprague-Dawley rat kidney after injecting for 4 hour.; format: ADME, organism-based; settings: in vivo; in short: as §1
Rattus norvegicus [18] = species: Rattus norvegicus; test: Biodistribution of In-LDTA (conjugated with mannoseBSA) protein using [111In]- in mature female Sprague-Dawley rat kidney after injecting for 48 hour.; format: ADME, organism-based; settings: in vivo; in short: as §1
Rattus norvegicus [19] = species: Rattus norvegicus; test: Biodistribution of In-LDTA (conjugated with mannoseBSA) protein using [111In]- in mature female Sprague-Dawley rat kidney after injecting for 1 hour.; format: ADME, organism-based; settings: in vivo; in short: as §1
Rattus norvegicus [20] = species: Rattus norvegicus; test: Biodistribution of In-LDTA (conjugated with mannoseBSA) protein using [111In]- in mature female Sprague-Dawley rat liver after injecting for 24 hour.; format: ADME, organism-based; settings: in vivo; in short: as §1
Rattus norvegicus [21] = species: Rattus norvegicus; test: Biodistribution of Gd-DTA (conjugated with BSA)protein using [111In]- in mature female Sprague-Dawley rat kidney after injecting for 96 hour.; format: ADME, organism-based; settings: in vivo
Rattus norvegicus [22] = species: Rattus norvegicus; test: Biodistribution of Gd-LDTA (conjugated with galactose BSA) protein using [111In]- in mature female Sprague-Dawley rat bone after injecting for 24 hour.; format: ADME, organism-based, Bone element; settings: in vivo
In short: (§2)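 Conjugate of SCN-LDTPA with BSA, mannosylated BSA or galactosylated BSA (10 equiv chelate, pH 9 bicine, RT 24 h; FPLC-purified) was labelled with 340 μCi 111In acetate at pH 5.5 for 45 min. It was then gel-filtered (Biospin-6) and checked for purity by FPLC. Mature female Sprague-Dawley rats received 19 μg of conjugate. Four rats per time point (1, 4, 24, 48 h) were killed; blood, liver, bone, kidney and colon were taken and %ID/organ was calculated.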

Rattus norvegicus [23] = species: Rattus norvegicus; test: Biodistribution of Gd-LDTA (conjugated with galactose BSA) protein using [111In]- in mature female Sprague-Dawley rat blood after injecting for 1 hour.; format: ADME, organism-based; settings: in vivo; in short: as §2
Rattus norvegicus [24] = species: Rattus norvegicus; test: Biodistribution of Gd-DTA (conjugated with BSA)protein using [111In]- in mature female Sprague-Dawley rat blood after injecting for 96 hour.; format: ADME, organism-based; settings: in vivo
Rattus norvegicus [25] = species: Rattus norvegicus; test: Biodistribution of Gd-DTA (conjugated with BSA)protein using [111In]- in mature female Sprague-Dawley rat colon after injecting for 24 hour.; format: ADME, organism-based; settings: in vivo; in short: as §2
Rattus norvegicus [26] = species: Rattus norvegicus; test: Biodistribution of Gd-LDTA (conjugated with galactose BSA) protein using [111In]- in mature female Sprague-Dawley rat blood after injecting for 24 hour.; format: ADME, organism-based; settings: in vivo; in short: as §2
Rattus norvegicus [27] = species: Rattus norvegicus; test: Biodistribution of Gd-LDTA (conjugated with galactose BSA) protein using [111In]- in mature female Sprague-Dawley rat blood after injecting for 4 hour.; format: ADME, organism-based; settings: in vivo; in short: as §2
Rattus norvegicus [28] = species: Rattus norvegicus; test: Biodistribution of Gd-LDTA (conjugated with galactose BSA) protein using [111In]- in mature female Sprague-Dawley rat bone marrow after injecting for 4 hour.; format: ADME, organism-based; settings: in vivo
Rattus norvegicus [29] = species: Rattus norvegicus; test: Biodistribution of Gd-LDTA (conjugated with galactose BSA) protein using [111In]- in mature female Sprague-Dawley rat colon after injecting for 4 hour.; format: ADME, organism-based; settings: in vivo; in short: as §2
Rattus norvegicus [30] = species: Rattus norvegicus; test: Biodistribution of Gd-LDTA (conjugated with galactose BSA) protein using [111In]- in mature female Sprague-Dawley rat colon after injecting for 48 hour.; format: ADME, organism-based; settings: in vivo; in short: as §2
Rattus norvegicus [31] = species: Rattus norvegicus; test: Biodistribution of Gd-LDTA (conjugated with galactose BSA) protein using [111In]- in mature female Sprague-Dawley rat kidney after injecting for 1 hour.; format: ADME, organism-based; settings: in vivo; in short: as §2
Rattus norvegicus [32] = species: Rattus norvegicus; test: Biodistribution of Gd-LDTA (conjugated with galactose BSA) protein using [111In]- in mature female Sprague-Dawley rat liver after injecting for 48 hour.; format: ADME, organism-based; settings: in vivo; in short: as §2
Rattus norvegicus [33] = species: Rattus norvegicus; test: Biodistribution of In-LDTA (conjugated with galactose BSA)protein using [111In]- in mature female Sprague-Dawley rat kidney after injecting for 48 hour.; format: ADME, organism-based; settings: in vivo; in short: as §1
Rattus norvegicus [34] = species: Rattus norvegicus; test: Biodistribution of Gd-DTA (conjugated with BSA)protein using [153Gd]- in mature female Sprague-Dawley rat bone marrow after injecting for 4 hour.; settings: in vivo

Log K [1]: 22 | ID/organ (Rattus norvegicus [2]): 0.21% | ID/organ (Rattus norvegicus [3]): 19.1% | ID/organ (Rattus norvegicus [4]): 0.542% | ID/organ (Rattus norvegicus [5]): 9.84% | ID/organ (Rattus norvegicus [6]): 0.732% | ID/organ (Rattus norvegicus [7]): 2.87% | ID/organ (Rattus norvegicus [8]): 0.329% | ID/organ (Rattus norvegicus [9]): 0.0098% | ID/organ (Rattus norvegicus [10]): 10.5% | ID/organ (Rattus norvegicus [11]): 8.9% | ID/organ (Rattus norvegicus [12]): 17% | ID/organ (Rattus norvegicus [13]): 1.77% | ID/organ (Rattus norvegicus [14]): 24.4% | ID/organ (Rattus norvegicus [15]): 70.2% | ID/organ (Rattus norvegicus [16]): 53.8% | ID/organ (Rattus norvegicus [17]): 0.244% | ID/organ (Rattus norvegicus [18]): 0.465% | ID/organ (Rattus norvegicus [19]): 0.144% | ID/organ (Rattus norvegicus [20]): 75.2% | ID/organ (Rattus norvegicus [21]): 2.73% | ID/organ (Rattus norvegicus [22]): 7.01% | ID/organ (Rattus norvegicus [23]): 0.207% | ID/organ (Rattus norvegicus [24]): 0.418% | ID/organ (Rattus norvegicus [25]): 2.83% | ID/organ (Rattus norvegicus [26]): 0.02% | ID/organ (Rattus norvegicus [27]): 0.045% | ID/organ (Rattus norvegicus [28]): 0.109% | ID/organ (Rattus norvegicus [29]): 4.09% | ID/organ (Rattus norvegicus [30]): 35.3% | ID/organ (Rattus norvegicus [31]): 0.114% | ID/organ (Rattus norvegicus [32]): 34.8% | ID/organ (Rattus norvegicus [33]): 0.14% | ID/organ (Rattus norvegicus [34]): 1.75%
SMILES: Nc1ccc(CC(C(=O)O)N(CCN(CC(=O)O)CC(=O)O)CCN(CC(=O)O)CC(=O)O)cc1 (centres undefined)

Reference: ChEMBL document CHEMBL1129260, “Evaluation of the stability and animal biodistribution of gadolinium (III) benzylamine-derivatized diethylenetriaminepentaacetic acid” (J Med Chem, 1996)
